{
  "source": "ChEMBL document CHEMBL3217620",
  "about": "“Relative impact of 3- and 5-hydroxyl groups of cytosporone B on cancer cell viability” (Medchemcomm, 2013)",
  "key": {"[1]": {"molecular_target": "Nuclear receptor subfamily 4immunitygroup A member 1 (Homo sapiens) (UniProt P22736)", "sequence (P22736 whole entry, the tested form may be a part)": "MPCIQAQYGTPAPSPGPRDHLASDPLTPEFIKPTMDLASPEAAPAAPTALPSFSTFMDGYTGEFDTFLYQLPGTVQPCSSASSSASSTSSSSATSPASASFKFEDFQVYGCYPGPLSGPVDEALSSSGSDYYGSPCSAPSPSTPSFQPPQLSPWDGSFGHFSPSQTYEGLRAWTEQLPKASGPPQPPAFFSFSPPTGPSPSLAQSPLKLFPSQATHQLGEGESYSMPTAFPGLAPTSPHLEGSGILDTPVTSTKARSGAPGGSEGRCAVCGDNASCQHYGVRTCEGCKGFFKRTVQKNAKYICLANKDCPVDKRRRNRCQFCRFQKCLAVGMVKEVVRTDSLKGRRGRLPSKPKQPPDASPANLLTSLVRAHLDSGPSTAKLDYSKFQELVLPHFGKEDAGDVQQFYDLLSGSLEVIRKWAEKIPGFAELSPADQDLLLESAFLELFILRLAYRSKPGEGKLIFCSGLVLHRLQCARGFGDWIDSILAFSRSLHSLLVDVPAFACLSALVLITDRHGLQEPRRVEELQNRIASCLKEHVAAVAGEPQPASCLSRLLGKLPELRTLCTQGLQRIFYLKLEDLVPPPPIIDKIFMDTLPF", "test": "Binding affinity to human recombinant N-terminal His6-tagged NR4A1 LBD expressed in Escherichia coli BL21 at 100 uM by NMR spectroscopy"}, "[2]": {"test": "Cytotoxicity against human H460 cells at 20 uM after 72 hrs by MTT assay", "assay_type": "functional", "conditions": "NCI-H460, 72 h"}, "BGC-823 [3]": {"test_system": "BGC-823", "test": "Induction of apoptosis in human BGC823 cells assessed as nuclear DNA condensation at 15.5 uM after 48 hrs", "assay_type": "functional"}, "BGC-823 [4]": {"test_system": "BGC-823", "test": "Induction of apoptosis in human BGC823 cells assessed as procaspase9 cleavage at 15.5 uM after 48 hrs", "assay_type": "functional"}, "LNCaP [5]": {"test_system": "LNCaP", "test": "Cytotoxicity against human LNCAP cells after 72 hrs by MTT assay", "assay_type": "functional, cell-based", "method_in_brief": "(§1)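 LNCaP cells at 5×10^3/well in RPMI-1640 with 10% FBS, attached 24 h. Treated 72 h with compound at 1–20 µM or DMSO alone (0.2% final). Viability by MTT per kit protocol. Points are means of six replicates ± SD; IC₅₀ interpolated from dose–response curves.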"}, "[6]": {"molecular_target": "Nuclear receptor subfamily 4immunitygroup A member 1 (Homo sapiens) (UniProt P22736)", "test": "Binding affinity to NR4A1 (unknown origin) at 0.1 uM by luciferase reporter gene assay relative to control"}, "[7]": {"molecular_target": "Nuclear receptor subfamily 4immunitygroup A member 1 (Homo sapiens) (UniProt P22736)", "test": "Induction of translocation of NR4A1 from nucleus to cytoplasm in human H460 cells at 10 uM after 8 hrs by DAPI staining-based confocal microscopy relative to control", "assay_type": "cell-based", "method_in_brief": "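Serum-starved H460 cells grown overnight on coverslips, treated 8 h with 10 µM compound or vehicle. Fixed (3.7% paraformaldehyde), permeabilized (0.3% Triton X-100, 10 min), blocked in 3% BSA. Stained with rabbit monoclonal anti-NR4A1 and Alexa Fluor 594 anti-rabbit IgG, nuclei with DAPI. Overlaid confocal images used to judge NR4A1 localization.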"}, "NCI-H460 [8]": {"test_system": "NCI-H460", "test": "Induction of apoptosis in human H460 cells assessed as DNA fragmentation at 10 uM after 8 hrs by DAPI staining-based confocal microscopy relative to control", "assay_type": "functional", "method_in_brief": "(§2)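 H460 cells in serum-free RPMI-1640 on coverslips, attached 12 h, given 10 μM compound for 8 h. Fixed in 3.7% paraformaldehyde, permeabilized in 0.3% Triton X-100/PBS, blocked in 3% BSA, DAPI-stained and viewed by fluorescence microscopy. Cells with nuclear fragmentation and/or chromatin condensation scored in 300-cell fields; mean of triplicates ± SD.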"}, "[9]": {"test": "Cytotoxicity against human H460 cells after 72 hrs by MTT assay", "assay_type": "functional, cell-based", "conditions": "NCI-H460, 72 h", "method_in_brief": "(§3)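 NCI-H460 NSCLC cells, […] exponentially growing cells/well, seeded and left overnight. Compound added at 0.1, 1.0 and 10 μM (vehicle DMSO, 0.1% final) in RPMI-1640 with 10% FBS for 72 h. MTT then added at 0.5 mg/mL for 4 h, formazan dissolved in DMSO, absorbance read at 490 nm.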"}, "NCI-H460 [10]": {"test_system": "NCI-H460", "test": "Induction of apoptosis in human H460 cells assessed as chromatin condensation at 10 uM after 8 hrs by relative to control", "assay_type": "functional", "method_in_brief": "as §2"}, "LNCaP [11]": {"test_system": "LNCaP", "test": "Cytotoxicity against human LNCAP cells at 20 uM after 72 hrs by MTT assay", "assay_type": "functional", "method_in_brief": "as §1"}, "BGC-823 [12]": {"test_system": "BGC-823", "test": "Induction of apoptosis in human BGC823 cells assessed as mitochondrial cytochrome c release at 15.5 uM after 48 hrs", "assay_type": "functional"}, "[13]": {"test": "Cytotoxicity against human H460 cells assessed as cell viability at 10 uM after 72 hrs by MTT assay", "assay_type": "functional", "conditions": "NCI-H460, 72 h, read-out: Activity", "method_in_brief": "as §3"}, "NCI-H460 [14]": {"test_system": "NCI-H460", "test": "Induction of apoptosis in human H460 cells assessed as PARP cleavage at 10 uM after 8 hrs by SDS-PAGE", "assay_type": "functional, cell-based", "method_in_brief": "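H460 cells in serum-free RPMI-1640, attached 12 h, then given 10 μM compound for 8 h. Lysed in Tris-HCl pH 7.9 buffer with NaCl, EDTA, Triton X-100 and protease inhibitors. Run on 12% SDS-PAGE, blotted to nitrocellulose, probed overnight at 4 °C with rabbit polyclonal anti-PARP, then HRP anti-rabbit IgG. ECL detection; β-actin reprobe as loading control.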"}, "[15]": {"test": "Cytotoxicity against human H460 cells after 48 hrs by MTT assay", "assay_type": "functional, cell-based", "conditions": "NCI-H460, 48 h"}, "LNCaP [16]": {"test_system": "LNCaP", "test": "Cytotoxicity against human LNCAP cells after 72 hrs", "assay_type": "functional, cell-based"}, "[17]": {"molecular_target": "Nuclear receptor subfamily 4immunitygroup A member 1 (Homo sapiens) (UniProt P22736)", "test": "Binding affinity to human recombinant N-terminal His6-tagged NR4A1 LBD expressed in Escherichia coli BL21 at 50 uM by NMR spectroscopy"}, "[18]": {"molecular_target": "Nuclear receptor subfamily 4immunitygroup A member 1 (Homo sapiens) (UniProt P22736)", "test": "Binding affinity to human recombinant N-terminal His6-tagged NR4A1 LBD expressed in Escherichia coli BL21 by isothermal titration calorimetry"}},
  "note": "Active and inactive are the calls of the source. The rule behind the calls is not given here.",
  "data": [
    {"smiles": "CCCCCCCC(=O)c1c(O)cc(O)cc1CC(=O)OCC", "note": "[CYTOSPORONE B]", "values": [
      {"measurement": "Activity", "setting": "[1]", "value": "Active"},
      {"measurement": "inhibition at 20 µM", "setting": "[2]", "value": 88, "unit": "%"},
      {"measurement": "Activity", "setting": "BGC-823 [3]", "value": 63, "unit": "%"},
      {"measurement": "Activity", "setting": "BGC-823 [4]", "value": 63, "unit": "%"},
      {"measurement": "IC50", "setting": "LNCaP [5]", "value": 13.4, "unit": "µM"},
      {"measurement": "Ratio", "setting": "[6]", "value": 12.5},
      {"measurement": "Activity", "setting": "[7]", "value": "Active"},
      {"measurement": "fold change (FC)", "setting": "NCI-H460 [8]", "value": 4.4},
      {"measurement": "IC50", "setting": "[9]", "value": 15.3, "unit": "µM"},
      {"measurement": "fold change (FC)", "setting": "NCI-H460 [10]", "value": 4.4},
      {"measurement": "inhibition at 20 µM", "setting": "LNCaP [11]", "value": 76, "unit": "%"},
      {"measurement": "Activity", "setting": "BGC-823 [12]", "value": 63, "unit": "%"},
      {"measurement": "viability at 10 µM", "setting": "[13]", "value": 50, "unit": "%"},
      {"measurement": "Activity", "setting": "NCI-H460 [14]", "value": "Active"}
    ]},
    {"smiles": "FC(F)(F)c1ccc(C(c2c[nH]c3ccccc23)c2c[nH]c3ccccc23)cc1", "values": [
      {"measurement": "IC50", "setting": "LNCaP [5]", "value": 9.7, "unit": "µM"},
      {"measurement": "Activity", "setting": "[7]", "value": "Active"},
      {"measurement": "IC50", "setting": "[15]", "value": 7.7, "unit": "µM"},
      {"measurement": "fold change (FC)", "setting": "NCI-H460 [8]", "value": 3.7},
      {"measurement": "IC50", "setting": "[9]", "value": 4.6, "unit": "µM"},
      {"measurement": "fold change (FC)", "setting": "NCI-H460 [10]", "value": 3.7},
      {"measurement": "inhibition at 20 µM", "setting": "LNCaP [11]", "value": 97, "unit": "%"},
      {"measurement": "viability at 10 µM", "setting": "[13]", "value": 90, "unit": "%"},
      {"measurement": "IC50", "setting": "LNCaP [16]", "value": 5, "unit": "µM"},
      {"measurement": "Activity", "setting": "NCI-H460 [14]", "value": "Active"}
    ]},
    {"smiles": "CCCCCCCC(=O)c1c(O)cc(OC)cc1CC(=O)OCC", "values": [
      {"measurement": "inhibition at 20 µM", "setting": "[2]", "value": 75, "unit": "%"},
      {"measurement": "IC50", "setting": "LNCaP [5]", "value": 11.4, "unit": "µM"},
      {"measurement": "Activity", "setting": "[7]", "value": "Active"},
      {"measurement": "Activity", "setting": "[17]", "value": "Active"},
      {"measurement": "fold change (FC)", "setting": "NCI-H460 [8]", "value": 5.1},
      {"measurement": "IC50", "setting": "[9]", "value": 15.9, "unit": "µM"},
      {"measurement": "fold change (FC)", "setting": "NCI-H460 [10]", "value": 5.1},
      {"measurement": "inhibition at 20 µM", "setting": "LNCaP [11]", "value": 80, "unit": "%"},
      {"measurement": "viability at 10 µM", "setting": "[13]", "value": 22, "unit": "%"},
      {"measurement": "Activity", "setting": "NCI-H460 [14]", "value": "Active"}
    ]},
    {"smiles": "CCCCCCCC(=O)c1c(CC(=O)OCC)cc(OC)cc1OC", "values": [
      {"measurement": "inhibition at 20 µM", "setting": "[2]", "value": 11, "unit": "%"},
      {"measurement": "Activity", "setting": "[7]", "value": "inactive"},
      {"measurement": "Activity", "setting": "[17]", "value": "inactive"},
      {"measurement": "IC50", "setting": "[9]", "value": "> 20", "unit": "µM"},
      {"measurement": "inhibition at 20 µM", "setting": "LNCaP [11]", "value": 14, "unit": "%"},
      {"measurement": "viability at 10 µM", "setting": "[13]", "value": 24, "unit": "%"},
      {"measurement": "Activity", "setting": "[18]", "value": "inactive"},
      {"measurement": "Activity", "setting": "NCI-H460 [14]", "value": "Active"}
    ]}
  ]
}
